Results on 14 molecules are retold here after ChEMBL document CHEMBL1146538, “Antioxidative glycosides from the leaves of Ligustrum robustum” (J Nat Prod, 2003).

The subject of one test is Erythrocyte. Briefly: (§1) Antioxidant activity assessed as inhibition of AAPH-induced hemolysis in rat RBC after 3 hrs. Format: functional, cell-based. Summed up: (§2)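 Rat blood drawn from abdominal aorta; RBC separated by centrifugation (2500 rpm, 10 min), washed three times with five volumes PBS pH 7.4. 2 mL RBC suspension mixed with 2 mL PBS containing varying glycoside amounts, then 1 mL of 400 mM AAPH in PBS; shaken at 37 °C for 3 h. Diluted with 8 mL PBS, centrifuged, supernatant A540 read; % inhibition versus control.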

Test [1] is described as follows: as §1. The class given is functional, cell-based. To be noted: erythrocyte. The method in brief: as §2

Activity calls are given as the source filed them. The calls are words filed in the database; no cut-off is given here.

A word on the IC50: it is the concentration that gives 50% inhibition.

As to `C=C(C)C(=O)CC/C(C)=C/CO[C@@H]1O[C@H](CO)[C@@H](OC(=O)/C=C/c2ccc(O)cc2)[C@H](O[C@@H]2O[C@@H](C)[C@H](O)[C@@H](O)[C@H]2O)[C@H]1O`, the outcome with Erythrocyte was inactive.

`CC(C)=CCC/C(C)=C/CO[C@@H]1O[C@H](CO)[C@@H](OC(=O)/C=C/c2ccc(O)cc2)[C@H](O[C@@H]2O[C@@H](C)[C@H](O)[C@@H](O)[C@H]2O)[C@H]1O`: in the test with Erythrocyte, the result was inactive.

As to `CC(C)=CCC/C(C)=C/CO[C@@H]1O[C@H](COC(=O)/C=C/c2ccc(O)cc2)[C@@H](O)[C@H](O[C@@H]2O[C@@H](C)[C@H](O)[C@@H](O)[C@H]2O)[C@H]1O`, the result in the test with Erythrocyte was inactive.

As to `C[C@@H]1O[C@@H](O[C@@H]2[C@@H](O)[C@H](OCCc3ccc(O)c(O)c3)O[C@H](CO)[C@H]2OC(=O)/C=C/c2ccc(O)c(O)c2)[C@H](O)[C@H](O)[C@H]1O` [ACETOSIDE], in test [1], the IC50 is 28 µM.

Regarding `O=c1cc(-c2ccc(O)cc2)oc2cc(O[C@@H]3O[C@H](CO)[C@@H](O)[C@H](O)[C@H]3O)cc(O)c12` [APIGETRIN], in test [1], the concentration for half-maximal inhibition (IC50) was found to be 88.4 µM.

`C[C@@H]1O[C@@H](O[C@@H]2[C@@H](O)[C@@H](O)[C@H](O[C@@H]3[C@@H](O)[C@H](OCCc4ccc(O)c(O)c4)O[C@H](CO)[C@H]3OC(=O)/C=C/c3ccc(O)c(O)c3)O[C@H]2C)[C@H](O)[C@H](O)[C@H]1O` [LIGUPURPUROSIDE A]: the IC50 in test [1] was found to be 26.3 µM.

For `C[C@@H]1O[C@@H](O[C@@H]2[C@@H](O)[C@@H](O)[C@H](O[C@@H]3[C@@H](O)[C@H](OCCc4ccc(O)cc4)O[C@H](CO)[C@H]3OC(=O)/C=C/c3ccc(O)cc3)O[C@H]2C)[C@H](O)[C@H](O)[C@H]1O` [LIGUPURPUROSIDE B], the 50% inhibitory concentration (IC50) in test [1] is 80.4 µM.

For `C/C(=C\CO[C@@H]1O[C@H](CO)[C@@H](OC(=O)/C=C/c2ccc(O)cc2)[C@H](O[C@@H]2O[C@@H](C)[C@H](O)[C@@H](O)[C@H]2O)[C@H]1O)C/C=C\C(C)(C)O` [LIGUROBUSTOSIDE I], the IC50 in test [1] was determined as 340 µM.

`C[C@@H]1O[C@@H](O[C@@H]2[C@@H](O)[C@@H](O)[C@H](O[C@@H]3[C@@H](O)[C@H](OCCc4ccc(O)cc4)O[C@H](CO)[C@H]3O)O[C@H]2C)[C@H](O)[C@H](O)[C@H]1O` [LIGUROBUSTOSIDE M]: the half-maximal inhibitory concentration (IC50) in test [1] was determined as 134 µM.

As for `C[C@@H]1O[C@@H](O[C@@H]2[C@@H](O)[C@@H](O)[C@H](O[C@@H]3[C@@H](O)[C@H](OCCc4ccc(O)cc4)O[C@H](CO)[C@H]3OC(=O)/C=C/c3ccc(O)c(O)c3)O[C@H]2C)[C@H](O)[C@H](O)[C@H]1O` [LIGUROBUSTOSIDE N], the concentration for half-maximal inhibition (IC50) in test [1] amounted to 21.8 µM.

Take `C[C@@H]1O[C@@H](O[C@@H]2[C@@H](O)[C@H](OCCc3ccc(O)cc3)O[C@H](COC(=O)/C=C/c3ccc(O)cc3)[C@H]2O)[C@H](O)[C@H](O)[C@H]1O` [OSMANTHUSIDE B6]: in test [1], the IC50 was found to be 91.7 µM.

For the molecule `C[C@@H]1O[C@@H](O[C@@H]2[C@@H](O)[C@H](OCCc3ccc(O)cc3)O[C@H](CO)[C@H]2OC(=O)/C=C/c2ccc(O)cc2)[C@H](O)[C@H](O)[C@H]1O` [OSMANTHUSIDE B], the IC50 in test [1] was determined as 160 µM.

As to `C[C@@H]1O[C@@H](O[C@H]2[C@H](Oc3cc(O)c4c(=O)cc(-c5ccc(O)cc5)oc4c3)O[C@H](CO)[C@@H](O)[C@@H]2O)[C@H](O)[C@H](O)[C@H]1O` [RHOIFOLIN], the IC50 in test [1] came out at 95.9 µM.

As for `Cc1c(C)c2c(c(C)c1O)CCC(C)(C(=O)O)O2` (centres undefined) [TROLOX], the IC50 in test [1] was found to be 101 µM.
